This note sets out measurements from ChEMBL document CHEMBL1129462, “Synthesis and angiotensin II receptor antagonistic activities of benzimidazole derivatives bearing acidic heterocycles as novel tetrazole bioisosteres” (J Med Chem, 1996).

As usually defined, the IC50 is the concentration needed to halve the response being measured. Low readings indicate inhibition by little substance, high ones a need for much substance. One may read the inhibition as the relative decrease from the control value, in per cent. Lower therefore signals a weak effect. One may read the Inhibition as the change of the read-out against control, counted positive when it falls. What is called pKa is the negative logarithm of the acid dissociation constant. In general, logP refers to the decadic logarithm of the partition coefficient of the neutral form, usually between octanol and water. A lower logP goes with a more hydrophilic compound.

Data set [1] can be described thus: Inhibition of specific binding of [125I]angiotensin II (0.2 nM) to angiotensin II receptor in bovine adrenal cortex. Format: tissue-based, Bos taurus.
Data set [2] concerns the target T1, Angiotensin II receptor (Rattus norvegicus) (UniProt P29089+P25095+P35351). Put plainly: Percent inhibition of angiotensin II (0.1 ug/kg iv) -induced pressor response 3h after administration of test compounds (1 mg/kg po) in conscious male Sprague-Dawley rats. It is filed as functional, organism-based. In short, it runs like this:
(§1)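 Conscious male Sprague-Dawley rats were given the test compound at 1 mg/kg orally. They were then challenged with AII at 0.1 μg/kg iv. The AII-induced pressor response was measured 3 and 7 h after dosing and expressed as percent inhibition.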

Data set [3] addresses T1, Angiotensin II receptor (Rattus norvegicus). Put plainly: Percent inhibition of angiotensin II (0.1 ug/kg iv) -induced pressor response 7 hr after administration of test compounds (1 mg/kg po) in conscious male Sprague-Dawley rats. Format: functional, organism-based. In short, it runs like this:
as §1

The subject of data set [4] is Rattus norvegicus. Put plainly: Percent inhibition of AII-induced pressor response 7 hr after administration of test compounds (1 mg/kg po) in conscious male Sprague-Dawley rats.
Data set [5] has as its system Rattus norvegicus. Put plainly: Percent inhibition of AII (0.1 ug/kg iv) -induced pressor response at 7 hr after administration of test compounds (0.1 mg/kg po) in conscious male Sprague-Dawley rats. The settings on record: in the assay text read “3 hr” for “7 hr”. It is filed as functional. In short, it runs like this: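 In conscious male Sprague-Dawley rats, the oral test dose was 0.1 mg/kg. The pressor response to an AII challenge (0.1 μg/kg iv) was recorded after dosing, and percent inhibition was calculated.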

The nature of data set [6]: pka value was determined. It is filed as physicochemical. In short, it runs like this: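 pKa of the acidic group was estimated from the corresponding methyl ester. Titration was potentiometric with standardized 0.1 N NaOH in DMSO–H2O (2:3) at 26 °C.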
Data set [7] in a line: Bioavailability. Format: ADME, organism-based. The following applies: eutheria, in vivo; read-out: BA.
Data set [8] can be described thus: Partition coefficient (logP). Format: physicochemical. The following applies: octanol/water.
Data set [9] relates to Rattus norvegicus. Nature of the data set: Percent inhibition of AII (0.1 ug/kg iv) -induced pressor response at 3 hr after administration of test compounds (0.1 mg/kg po) in conscious male Sprague-Dawley rats.
Data set [10] has as its system Rattus norvegicus. Nature of the data set: Percent inhibition of AII ([…]) -induced pressor response 7 hr after administration of test compounds (1 mg/kg po) in conscious male Sprague-Dawley rats. Format: functional.

As for `CCCSc1nc2cccc(C(=O)O)c2n1Cc1ccc(-c2ccccc2-c2nsc(O)n2)cc1`, in data set [1], the IC50 is > 1 µM. Also, the inhibition in data set [2] and in data set [3] was 100% throughout.

The compound `CCOc1nc2cccc(C(=O)OC)c2n1Cc1ccc(-c2ccccc2-c2nsc(O)n2)cc1` yielded a 50% inhibitory concentration (IC50) in [1] of 0.75 µM. The inhibition in data set [2] and in data set [3] was 100% throughout.

On to `CCCc1nc2cccc(C(=O)O)c2n1Cc1ccc(-c2ccccc2-c2nsc(O)n2)cc1`, for which the IC50 in [1] was 0.36 µM. The inhibition in data set [2] and in data set [3] was 100% throughout.

Compound `CCSc1nc2cccc(C(=O)O)c2n1Cc1ccc(-c2ccccc2-c2noc(S)n2)cc1` registered an IC50 in data set [1] of 0.69 µM. In addition, the inhibition in data set [2] and in data set [3] was 100% in each case.

As for `CCCCc1nc2cccc(C(=O)OC)c2n1Cc1ccc(-c2ccccc2-c2noc(O)n2)cc1`, the IC50 in data set [1] came to 0.9 µM.

In data set [1], `CCCCc1nc2cccc(C(=O)O)c2n1Cc1ccc(-c2ccccc2-c2noc(O)n2)cc1` came in with an IC50 of 0.62 µM. Besides, the inhibition in data set [2] stood at 68%; in data set [3], 64%.

Regarding `CCCCc1nc2cccc(C(=O)OC)c2n1Cc1ccc(-c2ccccc2C2=NOS(=O)N2)cc1` (stereo unspecified), in the data set on Rattus norvegicus [4], the Inhibition worked out at 22%. Besides, the IC50 in data set [1] is > 1 µM. For the same compound, the inhibition in data set [2] was 63%.

As for `CCCc1nc2cccc(C(=O)O)c2n1Cc1ccc(-c2ccccc2-c2noc(S)n2)cc1`, in data set [1], the IC50 was found to be 0.39 µM. Besides, the inhibition in data set [2] was 96%; in data set [3], 94%.

The compound `CCSc1nc2cccc(C(=O)O)c2n1Cc1ccc(-c2ccccc2-c2nsc(O)n2)cc1` displayed an IC50 in data set [1] of 0.47 µM. Moreover, the inhibition in data set [2] and in data set [3] was 100% in each case.

Take `CCCCc1nc2cccc(C(=O)OC)c2n1Cc1ccc(-c2ccccc2-c2nsc(O)n2)cc1`: the IC50 in data set [1] was > 1 µM. In the data set on Rattus norvegicus [5], this compound gave an Inhibition of 10%. Besides, in data set [2], the inhibition came out at 87%.

`CCOc1nc2cccc(C(=O)O)c2n1Cc1ccc(-c2ccccc2-c2nnn[nH]2)cc1` yielded a pKa in [6] of 5.3. Also, the bioavailability in data set [7] was 5%. The IC50 in data set [1] is 0.11 µM.

The compound `CCc1nc2cccc(C(=O)O)c2n1Cc1ccc(-c2ccccc2-c2nsc(O)n2)cc1` registered an IC50 in data set [1] of 0.069 µM. For the same compound, the inhibition in [2] and in data set [3] was 100% throughout.

`CCCCc1nc2cccc(C(=O)OC)c2n1Cc1ccc(-c2ccccc2-c2nn[nH]n2)cc1` returned an IC50 in data set [1] of 0.32 µM.

For the compound `CCNc1nc2cccc(C(=O)O)c2n1Cc1ccc(-c2ccccc2-c2nsc(O)n2)cc1`, the IC50 in data set [1] stood at 0.13 µM. In addition, the inhibition in [2] is 70%; in data set [3], 71%.

With `CCOc1nc2cccc(C(=O)OC)c2n1Cc1ccc(-c2ccccc2-c2nn[nH]n2)cc1`, the 50% inhibitory concentration (IC50) in data set [1] was found to be 0.066 µM.

In turn, `CCOc1nc2cccc(C(=O)O)c2n1Cc1ccc(-c2ccccc2-c2nsc(O)n2)cc1` came in with a pKa in data set [6] of 6.6. In data set [8], this compound came in with a logP of 1.58. In addition, in [7], the bioavailability turned out to be 51%. The compound also had an IC50 in [1] of 0.25 µM. The compound also gave an Inhibition in the data set on Rattus norvegicus [5] of 100%. In [2], this compound had an inhibition of 100%.

Compound `CCCCc1nc2cccc(C(=O)OC)c2n1Cc1ccc(-c2ccccc2-c2noc(S)n2)cc1` displayed an Inhibition in the data set with Rattus norvegicus [9] of 7%. Further, the half-inhibitory concentration (IC50) in data set [1] was > 1 µM. Besides, the inhibition in [2] stood at 84%.

In data set [1], `Cc1nc2cccc(C(=O)O)c2n1Cc1ccc(-c2ccccc2-c2nsc(O)n2)cc1` registered a 50% inhibitory concentration (IC50) of 0.97 µM. Also, the results for the inhibition in data set [2] and in data set [3] were 80% and 71%, respectively.

Take `CCCCc1nc2cccc(C(=O)O)c2n1Cc1ccc(-c2ccccc2-c2noc(S)n2)cc1`: the IC50 in data set [1] turned out to be 0.76 µM. The Inhibition in the data set on Rattus norvegicus [5] amounted to 19%. Besides, the inhibition in data set [2] came out at 82%.

Consider `CCOc1nc2cccc(C(=O)O)c2n1Cc1ccc(-c2ccccc2-c2noc(=O)[nH]2)cc1` [AZILSARTAN], for which the pKa in data set [6] came to 6.1. Further, the bioavailability in data set [7] amounted to 20%. Also, the Inhibition in the data set on Rattus norvegicus [9] was found to be 75%. The compound also came in with an IC50 in data set [1] of 0.42 µM. Also, in data set [2], the inhibition was 100%.

As to `Cc1nc2cccc(C(=O)O)c2n1Cc1ccc(-c2ccccc2-c2noc(S)n2)cc1`, the IC50 in [1] is > 1 µM. In addition, the values for the inhibition in data set [2] and in [3] were 57% and 50%, respectively.

On to `COc1nc2cccc(C(=O)O)c2n1Cc1ccc(-c2ccccc2-c2nsc(O)n2)cc1`, for which the inhibition was determined as 88% in [2] and 91% in data set [3].

For `CSc1nc2cccc(C(=O)O)c2n1Cc1ccc(-c2ccccc2-c2nsc(O)n2)cc1`, in data set [1], the concentration for half-maximal inhibition (IC50) was determined as 0.5 µM. For the same compound, the inhibition in data set [2] and in data set [3] was 100% throughout.

Take `CSc1nc2cccc(C(=O)O)c2n1Cc1ccc(-c2ccccc2-c2noc(S)n2)cc1`: the IC50 in data set [1] was 1 µM. For the same compound, the inhibition in data set [2] is 100%; in [3], 91%.

As to `CCCCc1nc(Cl)c(CO)n1Cc1ccc(-c2ccccc2-c2nnn[nH]2)cc1` [LOSARTAN], the IC50 in data set [1] was determined as 0.15 µM.

The compound `CCCOc1nc2cccc(C(=O)O)c2n1Cc1ccc(-c2ccccc2-c2nsc(O)n2)cc1` yielded an IC50 in data set [1] of 0.92 µM. In addition, the inhibition in data set [2] is 83%; in data set [3], 100%.

As to `CNc1nc2cccc(C(=O)O)c2n1Cc1ccc(-c2ccccc2-c2nsc(O)n2)cc1`, the IC50 in data set [1] worked out at 0.54 µM. Further, the values for the inhibition in data set [2] and in data set [3] were 32% and 29%, respectively.

On to `CCCCc1nc2cccc(C(=O)O)c2n1Cc1ccc(-c2ccccc2-c2nsc(O)n2)cc1`, for which the half-inhibitory concentration (IC50) in data set [1] came to 0.72 µM. Moreover, the Inhibition with Rattus norvegicus [5] was determined as 19%. For the same compound, the inhibition in data set [2] was found to be 92%.

Regarding `CCOc1nc2cccc(C(=O)OC)c2n1Cc1ccc(-c2ccccc2-c2noc(O)n2)cc1`, the IC50 in [1] was determined as 0.44 µM. In addition, the inhibition in data set [2] and in data set [3] was 100% throughout.

With `CCOc1nc2cccc(C(=O)OC)c2n1Cc1ccc(-c2ccccc2C2=NOS(=O)N2)cc1` (stereo unspecified), in [1], the IC50 worked out at 0.46 µM. In addition, the Inhibition with Rattus norvegicus [10] was 29%. In data set [2], this compound came in with an inhibition of 35%.

As for `CCCSc1nc2cccc(C(=O)O)c2n1Cc1ccc(-c2ccccc2-c2noc(S)n2)cc1`, the IC50 in data set [1] was > 1 µM. Moreover, the inhibition in [2] and in [3] was 100% throughout.

Compound `CCc1nc2cccc(C(=O)O)c2n1Cc1ccc(-c2ccccc2-c2noc(S)n2)cc1` registered an IC50 in [1] of 0.34 µM. Further, the results for the inhibition in data set [2] and in data set [3] were 91% and 89%, respectively.

In the case of `CCOc1nc2cccc(C(=O)OC)c2n1Cc1ccc(-c2ccccc2-c2noc(S)n2)cc1`, the IC50 in [1] is > 1 µM. The inhibition in data set [2] was 83%; in data set [3] it was 93%.

In data set [1], `CCCCc1nc2cccc(C(=O)O)c2n1Cc1ccc(-c2ccccc2-c2nn[nH]n2)cc1` registered an IC50 of 0.55 µM.
